Most compounds without a hit are left out; they make up all but 1.5% or so of the library.
CXCR6 inh – CXCR6 (human) receptor inhibition; O00574; CHO-K1 PathHunter CXCR6 beta-arrestin, luminescence; inhibition, % at 20 µM; 360,000 tested, 0.36% active; in the data active = inhibition above about 34%, passing the limit was not always enough;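 also: antagonist mode with CXCL16 agonist at 10 nM final; 0% = 10 nM CXCL16 with DMSO and 100% = unstimulated wells without agonist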
CCR6 antag – blocks CCL20-driven beta-arrestin recruitment at human CCR6. P51684. inhibition, % at 20 µM. CHO-K1 CCR6 PathHunter beta-arrestin, luminescence, CCL20-stimulated. AID 493098. 340,000 tested, 0.49% active;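 active = compounds whose inhibition of the agonist-driven luminescence signal at 20 µM reaches about 50%, limit read from the data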;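 also: cells stimulated with CCL20 at 14 nM final; plate controls were DMSO with CCL20 for no effect and DMSO without agonist for full effect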
APJ antagonist – APJ receptor antagonism | CHO-K1 APJ beta-arrestin complementation, luminescence | inhibition, % at 20 µM | 330,000 tested, 0.32% active | AID 2521;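 active = inhibition above about 40% at 20 µM, limit read from the data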;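 also: cells challenged with 10 nM apelin-13 agonist together with compound; plate controls were apelin-13 plus DMSO wells for no effect and DMSO wells lacking apelin-13 for full effect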
Target sequence (P35414 whole entry, looked up): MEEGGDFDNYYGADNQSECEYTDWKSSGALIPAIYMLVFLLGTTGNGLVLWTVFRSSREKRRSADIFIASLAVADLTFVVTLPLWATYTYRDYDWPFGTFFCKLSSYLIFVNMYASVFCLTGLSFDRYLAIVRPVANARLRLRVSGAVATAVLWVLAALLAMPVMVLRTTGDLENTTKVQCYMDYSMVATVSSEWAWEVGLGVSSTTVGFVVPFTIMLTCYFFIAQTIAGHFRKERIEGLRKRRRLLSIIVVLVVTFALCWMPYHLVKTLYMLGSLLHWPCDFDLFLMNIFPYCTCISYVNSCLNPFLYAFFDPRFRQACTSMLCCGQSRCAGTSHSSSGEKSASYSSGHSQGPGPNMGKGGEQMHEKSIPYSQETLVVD
APJ agonist – APJ receptor agonism | CHO-K1 APJ PathHunter beta-arrestin, luminescence; 0% DMSO wells, 100% apelin | activation, % at 20 µM | 330,000 tested, 0.11% active | P35414;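 active = activation more than six SD over the plate average, tested at 20 µM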;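 also: 0% = DMSO alone and 100% = apelin-13 at 10 nM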
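Assay system: engineered CHO-K1 APJ arrestin reporter cells; Amount: 1000 CHO-K1 reporter cells seeded per well; Dosing: one dose, 20 µM compound, 1% DMSO; Times: compound stimulation 90 min at 25 °C, detection 60 min; Measured by: luminescent beta-gal fragment complementation, chemiluminescent substrate; Read-out: APJ–arrestin association signal; Controls: DMSO vs Apelin-13 10 nM.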
EBI2 antag – blocks human EBI2 receptor beta-arrestin signaling. 360,000 tested, 0.81% active. EBI2 beta-arrestin recruitment, luminescence, 7a,25-OHC stimulated. inhibition, % at 5 µM; in the data active = inhibition above about 38%;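 also: enzyme fragment complementation signal reports receptor beta-arrestin coupling in cells; 0% = agonist plus DMSO wells and 100% = wells without agonist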
EBI2 conf – confirmation of human EBI2 receptor antagonists. shares compounds with EBI2 antag. EBI2 beta-arrestin luminescence, 7a,25-OHC antagonism. inhibition, % at 5 µM. 2,400 tested, 29% active;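 active = inhibition of at least 50%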
EBI2 ag – activates EBI2, counter-screen for EBI2 antagonists; shares compounds with EBI2 antag; EBI2-expressing cells, agonist mode, luminescence, 60 min; 0% vehicle, 100% 7α,25-dihydroxycholesterol control; activation, % at 5 µM; 2,400 tested, under 10 active; AID 652000;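 active = activation of at least 50%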
bGal counter – counter-screen for EBI2 antagonists: E. coli beta-galactosidase inhibition; shares compounds with EBI2 antag; inhibition, % at 5 µM; 2,400 tested, 1% active; purified beta-galactosidase, luminescent Galacton Star, 15 min;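 active = replicate-average signal at least 3 plate SD below neutral wells, shown as high inhibition, flagging enzyme-inhibiting false positives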;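 also: 0% = DMSO wells with enzyme and 100% = wells lacking enzyme; higher means stronger loss of beta-gal luminescence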
An asterisk follows results filed as active; · = no result given.

SMILES	CXCR6 inh	CCR6 antag	APJ antagonist	APJ agonist	EBI2 antag	EBI2 conf	EBI2 ag	bGal counter
Cc1ccccc1-n1ncc2c1CC(C)(C)CC2NC(=O)CN1CCCC1=O (stereo not given)	5	10	15	4	7	·	·	·
Cc1ccc(C(=O)NNC(=O)CSc2nnc(-c3ccccc3)n2Cc2ccccc2)cc1	6	-1	11	-3	96*	89*	0	4
COc1ccc(C(NC(=O)C2CCN(CCOc3ccc(Cl)cc3)CC2)c2cccs2)cc1 (stereo not given)	4	·	·	·	46*	32	1	9
Oc1cccc2c(NC(=S)Nc3ccc(OC(F)F)cc3)cccc12	-16	6	-31	5	45*	24	-1	-8
O=C(Cc1ccc(Cl)cc1)Nc1ccc(-c2nnc(-c3ccco3)o2)cc1	1	10	-10	1	-3	·	·	·
COc1cc2c(cc1NC(=S)NC(=O)/C=C/c1ccc(OC)c(OC)c1)oc1ccccc12	0	15	·	·	-2	·	·	·
COc1cc2cc(C(c3nnnn3C3CCCCC3)N(C)C3CCCCC3)c(=O)[nH]c2cc1OC (stereo not given)	17	-16	8	-1	36*	46	1	-1
CCOC(=O)N1CCN(C(=O)/C=C/c2ccc([N+](=O)[O-])cc2)CC1	-6	-6	17	1	80*	58*	0	7
Cc1ccc(C(=O)COC(=O)c2cnccn2)cc1C	·	·	1	-1	·	·	·	·
O=S(=O)(c1ccc(Oc2ccc(Cl)cc2)nc1)N1CCOCC1	-7	-4	-9	5	52*	27	0	-6
CCOC(=O)c1ccc(Nc2cc(C)nc(-c3ccccc3)n2)cc1	-2	-9	-13	2	57*	49	0	14
O=C(Nc1cccnc1)C1Cc2c(-c3ccccc3Oc3ccccc3)ccnc2O1 (stereo not given)	-3	·	·	·	8	·	·	·
CCOC(=O)[C@]12CCC=C1N(Cc1ccco1)C(=O)[C@H](CC(=O)NCCCOC)C2	2	·	·	·	1	·	·	·
O=C(CSc1ccc(Cl)cc1)N1CCN(c2ncc(C(F)(F)F)cc2Cl)CC1	-3	22	-7	-4	84*	70*	0	-15
O=C(/C=C/c1cccc([N+](=O)[O-])c1)N1CCN(c2ccccn2)CC1	-4	-5	0	2	38	·	·	·
Cc1ccc(C)c(OCCC(=O)N2CCN(S(=O)(=O)c3cc(F)ccc3F)CC2)c1	4	0	4	-4	46*	32	4	5
Cc1ccc(S(=O)(=O)N2CCCN(Cc3nc4ccccc4c(=O)[nH]3)CC2)cc1	-5	6	16	-2	10	·	·	·
Cc1ccc(/C=C/C(=O)OCC(=O)NCCN2C(=O)CSC2=O)cc1	-4	-8	9	-4	56*	58*	2	0
CCC(C)N(C(=O)CSc1nnc2ccccn12)C1CCS(=O)(=O)C1 (stereo not given)	2	6	10	-1	-7	·	·	·
CC1(C(=O)NCc2ccccc2)CN(S(C)(=O)=O)CC(=O)N1C1CC1 (stereo not given)	·	·	·	·	-14	·	·	·
O=C(CN1CCN(c2nc(-c3ccccc3)cs2)CC1)NNC(=O)c1ccc(Br)cc1	-10	11	-20	-3	6	·	·	·
Cc1ccc(OCCNC(=O)c2ccc(C)cc2)cc1	4	1	-20	-3	40*	31	-1	-10
O=C1O/C(=C/c2ccccc2)c2ccccc21	12	16	1	-1	-1	·	·	·
Cc1sc2nc(C3CC3)nc(N3CCN(C(=O)c4ccc(Cl)cc4)CC3)c2c1C	17	6	4	0	76*	44	1	8
Nc1nnc(SCC(=O)OCC(=O)c2ccccc2)s1	-2	-2	-6	-2	3	·	·	·
SMILES	CXCR6 inh	CCR6 antag	APJ antagonist	APJ agonist	EBI2 antag	EBI2 conf	EBI2 ag	bGal counter
Clc1ccc(-c2nnnn2-c2ccc(Cl)c(Cl)c2)cc1Cl	13	20	27	-4	49*	17	-2	-11
COc1ccc(/C=N/NC(=O)Nc2cccc3nsnc23)c(OC)c1	-6	-2	-1	1	53*	28	1	5
Cc1ccc(/C=C/C(=O)N2CCN(S(=O)(=O)/C=C/c3ccccc3)CC2)o1	5	7	-22	-3	67*	38	1	5
Cc1nc(N2CCCCC2)c2c(C)c(C(=O)Nc3cccc(C(F)(F)F)c3)sc2n1	-12	-33	-1	4	53*	25	2	6
O=C(CSc1nnc(SCc2ccc(Cl)cc2)s1)N/N=C/c1ccc(Cl)cc1Cl	-10	-7	-12	-3	52*	10	1	3
CCOC(=O)c1ccc(NC(=O)c2nc(SC)ncc2Cl)cc1	4	21	13	-5	-10	·	·	·
CC(=O)NS(=O)(=O)c1ccc(N=c2ssc3c2-c2cc(C)c(C)cc2NC3(C)C)cc1	4	9	12	-2	0	·	·	·
Cc1cc(Br)ccc1OCC(=O)NNC(=O)Cc1ccccc1	-8	22	15	2	46*	25	1	3
COc1cc(Br)cc(/C=C/c2ccc3cccc(O)c3n2)c1O	11	21	-6	-3	-12	·	·	·
COc1ccc(C(=O)N2CCN(c3nc(C4CC4)nc4sc(C)c(C)c34)CC2)cc1	6	9	-1	-2	49*	19	0	1
CNC(=O)c1sc(SC)cc1-c1ccc(Cl)cc1	2	7	11	2	50*	37	1	5
COC(=O)[C@@]12C[C@@H](CC(=O)NCCC(C)C)C(=O)N(Cc3cccc4ccccc34)C1=CCC(C)(C)C2	·	·	·	·	13	·	·	·
O=C1OCC(CO)(CO)N=C1NNc1ccccc1[N+](=O)[O-]	-4	4	-3	-5	8	·	·	·
O=C(Cn1ncc2c([nH]c3ccccc32)c1=O)N1CCOCC1	-2	-2	10	0	0	·	·	·
C/C(=N\Nc1cc(-c2ccccc2)nc(-c2ccc(Br)cc2)n1)c1cccc(N)c1	1	-11	7	1	29	·	·	·
CCCCCCN1CCN(C2CN(Cc3ccccc3)S(=O)(=O)C2)CC1 (stereo not given)	-7	·	·	·	5	·	·	·
c1ccc(Cc2nn3c(COc4ccccc4)nnc3s2)cc1	3	-4	-14	-3	60*	40	1	5
COc1ccc(Cc2c(-c3ccc(C#N)cc3)nc3c4ccccc4ccn23)c(C)c1	1	·	·	·	32	·	·	·

Assay outcomes deposited in PubChem by Sanford-Burnham Center for Chemical Genomics.
